In ChEMBL document CHEMBL1123430, “Potential tumor- or organ-imaging agents. 26. Polyiodinated 2-substituted triacylglycerols as hepatographic agents” (J Med Chem, 1986):

What was measured:
Rattus norvegicus [1] = test: Distribution of radioactivity of radiolabeled compound in heart of female rats 5 minutes after intravenous administration; format: ADME, organism-based; details: in vivo
Rattus norvegicus [2] = test: Distribution of radioactivity of radiolabeled compound in blood of female rats 5 minutes after intravenous administration; format: ADME, organism-based; details: in vivo
Rattus norvegicus [3] = test: Polyacrylamide Gel Electrophoresis (PAGE) analysis of rat plasma 5 min after intravenous administration of radiolabeled compound in albumin; format: functional, organism-based
Procedure, shortened: (§1)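 Gels were sectioned and counted in a γ counter. Radioactivity in each band (stacking gel, LDL, HDL, albumin, below albumin) is expressed as a percentage of the total radioactivity applied to the gel, ± SEM, n = 3-5.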

Rattus norvegicus [4] = test: Polyacrylamide Gel Electrophoresis (PAGE) analysis of rat plasma 5 minutes after intravenous administration of radiolabeled compound in low-density lipoprotein; format: functional, organism-based
Procedure, shortened: (§2)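 ¹²⁵I-labeled compound, radioiodinated by exchange in a pivalic acid melt, solubilized in normal saline with Tween 20 and given iv to adult female Sprague–Dawley rats (200–250 g), 5–30 μCi/animal, 3–4 rats per time point. Plasma was run on polyacrylamide gels. Gels were sectioned and gamma counted. Radioactivity per band (stacking gel, LDL, HDL, albumin, below albumin) is given as % of total applied; mean ± SEM, n = 3-5.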

Rattus norvegicus [5] = test: Distribution of radioactivity of radiolabeled compound in heart of female rats 30 minutes after intravenous administration; format: ADME, organism-based; details: in vivo, 0.5 h
Rattus norvegicus [6] = test: Polyacrylamide Gel Electrophoresis (PAGE) analysis of rat plasma after intravenous administration of radiolabeled compound in high density lipoprotein; format: functional, organism-based; procedure, shortened: as §2
Rattus norvegicus [7] = test: Distribution of radioactivity of radiolabeled compound in kidney of female rats 5 minutes after intravenous administration; format: ADME, organism-based; details: in vivo
Rattus norvegicus [8] = test: Polyacrylamide Gel Electrophoresis (PAGE) analysis of rat plasma 30 min after intravenous administration of radiolabeled compound ( below albumin ); format: functional, organism-based; procedure, shortened: as §1
Rattus norvegicus [9] = test: Distribution of radioactivity of radiolabeled compound in kidney of female rats 30 minutes after intravenous administration; format: ADME, organism-based; details: in vivo, 0.5 h
Rattus norvegicus [10] = test: Distribution of radioactivity of radiolabeled compound in lung of female rats 5 minutes after intravenous administration; format: ADME, organism-based; details: in vivo
Rattus norvegicus [11] = test: Polyacrylamide Gel Electrophoresis (PAGE) analysis of rat plasma 5 minutes after intravenous administration of radiolabeled compound in high density lipoprotein; format: functional, organism-based; procedure, shortened: as §2
Rattus norvegicus [12] = test: Polyacrylamide Gel Electrophoresis (PAGE) analysis of rat plasma after intravenous administration of radiolabeled compound at concentration of low-density lipoprotein; format: functional, organism-based; procedure, shortened: as §2
Rattus norvegicus [13] = test: Polyacrylamide Gel Electrophoresis (PAGE) analysis of rat plasma 5 minutes after intravenous administration of radiolabeled compound in stacking gel; format: functional, organism-based; procedure, shortened: as §2
Rattus norvegicus [14] = test: Polyacrylamide Gel Electrophoresis (PAGE) analysis of rat plasma 30 min after intravenous administration of radiolabeled compound in albumin; format: functional, organism-based; procedure, shortened: as §1
Rattus norvegicus [15] = test: Distribution of radioactivity of radiolabeled compound in liver of female rats 30 minutes after intravenous administration; format: ADME, organism-based; details: in vivo, 0.5 h
Rattus norvegicus [16] = test: Distribution of radioactivity of radiolabeled compound in blood of female rats 30 minutes after intravenous administration; format: ADME, organism-based; details: in vivo, 0.5 h
Rattus norvegicus [17] = test: Polyacrylamide Gel Electrophoresis (PAGE) analysis of rat plasma 5 minutes after intravenous administration of radiolabeled compound in albumin; format: functional, organism-based; procedure, shortened: as §2
Rattus norvegicus [18] = test: Distribution of radioactivity of radiolabeled compound in lung of female rats 30 minutes after intravenous administration; format: ADME, organism-based; details: in vivo, 0.5 h
Rattus norvegicus [19] = test: Distribution of radioactivity of radiolabeled compound in liver of female rats 5 minutes after intravenous administration; format: ADME, organism-based; details: in vivo
Rattus norvegicus [20] = test: Polyacrylamide Gel Electrophoresis (PAGE) analysis of rat plasma after intravenous administration of radiolabeled compound concentration of stacking gel; format: functional, organism-based; procedure, shortened: as §2
Rattus norvegicus [21] = test: Polyacrylamide Gel Electrophoresis (PAGE) analysis of rat plasma 5 minutes after intravenous administration of radiolabeled compound (below albumin); format: functional, organism-based; procedure, shortened: as §2
Rattus norvegicus [22] = test: Polyacrylamide Gel Electrophoresis (PAGE) analysis of rat plasma 30 minutes after intravenous administration of radiolabeled compound in low-density lipoprotein; format: functional, organism-based; procedure, shortened: as §1
Rattus norvegicus [23] = test: Polyacrylamide Gel Electrophoresis (PAGE) analysis of rat plasma 30 minutes after intravenous administration of radiolabeled compound in high density lipoprotein; format: functional, organism-based; procedure, shortened: as §1
Rattus norvegicus [24] = test: Polyacrylamide Gel Electrophoresis (PAGE) analysis of rat plasma 30 minutes after intravenous administration of radiolabeled compound in albumin; format: functional, organism-based; procedure, shortened: as §1
Rattus norvegicus [25] = test: Polyacrylamide Gel Electrophoresis (PAGE) analysis of rat plasma 30 minutes after intravenous administration of radiolabeled compound concentration of stacking gel; format: functional, organism-based; procedure, shortened: as §1
Rattus norvegicus [26] = test: Polyacrylamide Gel Electrophoresis (PAGE) analysis of rat plasma 30 minutes after intravenous administration of radiolabeled compound (below albumin ); format: functional, organism-based; procedure, shortened: as §1
Rattus norvegicus [27] = test: Percentage parent compound in rat plasma 5 minutes after iv administration of the radiolabeled compound by thin-layer chromatography; format: functional
Procedure, shortened: (§3)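 Liver and plasma were taken at 5 or 30 min. Plasma was extracted by a modified Folch procedure, and liver was homogenized and extracted. Extracts were run on TLC in hexane/ethyl acetate (5:2) for esters or THF/hexane (1:1) for acids, with unlabeled compound as reference. Plates were cut into 1-cm strips and counted. Values are percent ± SEM, n = 3-5.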

Rattus norvegicus [28] = test: Polyacrylamide Gel Electrophoresis (PAGE) analysis of rat plasma 5 min after intravenous administration of radiolabeled compound (below albumin); format: functional, organism-based; procedure, shortened: as §1
Rattus norvegicus [29] = test: Polyacrylamide Gel Electrophoresis (PAGE) analysis of rat plasma 30 min after intravenous administration of radiolabeled compound (below albumin); format: functional, organism-based; procedure, shortened: as §1
Rattus norvegicus [30] = test: Percentage […]/CH3OH extract of the radiolabeled compound in rat liver 30 minutes after iv administration; format: functional; procedure, shortened: as §3
Rattus norvegicus [31] = test: Polyacrylamide Gel Electrophoresis (PAGE) analysis of rat plasma 30 min after intravenous administration of radiolabeled compound in low-density lipoprotein; format: functional, organism-based; procedure, shortened: as §1
Rattus norvegicus [32] = test: Percentage […]/CH3OH extract of the radiolabeled compound in rat plasma 30 minutes after iv administration; format: functional; procedure, shortened: as §3
Rattus norvegicus [33] = test: Polyacrylamide Gel Electrophoresis (PAGE) analysis of rat plasma 30 min after intravenous administration of radiolabeled compound in stacking gel; format: functional, organism-based; procedure, shortened: as §1
Rattus norvegicus [34] = test: Percentage […]/CH3OH extract of the radiolabeled compound in rat liver 5 minutes after iv administration; format: functional; procedure, shortened: as §3
Rattus norvegicus [35] = test: Percentage parent compound in rat liver 5 minutes after iv administration of the radiolabeled compound by thin-layer chromatography; format: functional; procedure, shortened: as §3
Rattus norvegicus [36] = test: Percentage parent compound in rat plasma 30 minutes after iv administration of the radiolabeled compound by thin-layer chromatography; format: functional; procedure, shortened: as §3
Rattus norvegicus [37] = test: Distribution of radioactivity of radiolabeled compound in heart of female rats 30 minutes after intravenous administration at; format: ADME, organism-based; details: in vivo, 0.5 h
Rattus norvegicus [38] = test: Percentage […]/CH3OH extract of the radiolabeled compound in rat plasma 5 minutes after iv administration; format: functional; procedure, shortened: as §3
Rattus norvegicus [39] = test: Percentage parent compound in rat liver 30 minutes after iv administration of the radiolabeled compound by thin-layer chromatography; format: functional; procedure, shortened: as §3
Rattus norvegicus [40] = test: Polyacrylamide Gel Electrophoresis (PAGE) analysis of rat plasma 30 minutes after intravenous administration of radiolabeled compound concentration in stacking gel; format: functional, organism-based; procedure, shortened: as §1
Rattus norvegicus [41] = test: Polyacrylamide Gel Electrophoresis (PAGE) analysis of rat plasma 5 minutes after intravenous administration of radiolabeled compound (below albumin ); format: functional, organism-based; procedure, shortened: as §2
Rattus norvegicus [42] = test: Polyacrylamide Gel Electrophoresis (PAGE) analysis of rat plasma 30 minutes after intravenous administration of radiolabeled compound (below albumin); format: functional, organism-based; procedure, shortened: as §1

Dose (Rattus norvegicus [1])	Dose (Rattus norvegicus [2])	Dose (Rattus norvegicus [5])	Dose (Rattus norvegicus [7])	Dose (Rattus norvegicus [9])	Dose (Rattus norvegicus [10])	Dose (Rattus norvegicus [15])	Dose (Rattus norvegicus [16])	Dose (Rattus norvegicus [18])	Dose (Rattus norvegicus [19])	Structure (SMILES)	Concentration (Rattus norvegicus [3])	Concentration (Rattus norvegicus [4])	Concentration (Rattus norvegicus [11])	Concentration (Rattus norvegicus [13])	Concentration (Rattus norvegicus [14])	Concentration (Rattus norvegicus [22])	Concentration (Rattus norvegicus [23])	Activity (Rattus norvegicus [27])	Activity (Rattus norvegicus [30])	Activity (Rattus norvegicus [32])	other results
0.74%	2.19%	0.46%	0.71%	0.52%	0.81%	1.46%	1.21%	0.61%	1.64%	CCC(Cc1c(I)cc(I)c(N)c1I)C(=O)O (stereo unspecified) [IOPANOIC ACID]	77.5	0.5%	19.8	0.6%	78.4	–	–	–	–	–	Concentration (Rattus norvegicus [6]): 8.7%; Concentration (Rattus norvegicus [8]): 6.7%; Concentration (Rattus norvegicus [12]): 2.2; Concentration (Rattus norvegicus [17]): 77.5; Concentration (Rattus norvegicus [20]): 3.9
1.06%	2.25%	1.01%	0.48%	1.01%	1.11%	4.37%	1.23%	0.84%	6.3%	Nc1c(I)cc(I)c(CCCCCCCCCCCCCCCCC(=O)O)c1I	60	4.7%	26.6	5.2%	–	3.2%	18.5%	–	–	–	Concentration (Rattus norvegicus [21]): 3.5; Concentration (Rattus norvegicus [24]): 60.6; Concentration (Rattus norvegicus [25]): 7.6; Concentration (Rattus norvegicus [26]): 10%
0.49%	2.5%	–	0.42%	1.29%	3.16%	5.97%	1.42%	1.72%	4.07%	CCCCCCCCCCCCCCCC(=O)OCC(COC(=O)CCCCCCCCCCCCCCC)OC(=O)CCCCCCCCCCCCCCCCc1c(I)cc(I)c(N)c1I	32.1	12.6%	48.1	4.6%	44.6	–	27%	32.6%	47.2%	71.3%	Concentration (Rattus norvegicus [28]): 2.7; Concentration (Rattus norvegicus [29]): 9; Concentration (Rattus norvegicus [31]): 8.6; Concentration (Rattus norvegicus [33]): 10.9; Activity (Rattus norvegicus [34]): 44.3%; Activity (Rattus norvegicus [35]): 24%; Activity (Rattus norvegicus [36]): 23.8%; Dose (Rattus norvegicus [37]): 0.74%; Activity (Rattus norvegicus [38]): 83.8%; Activity (Rattus norvegicus [39]): 40.8%
0.63%	6.23%	0.68%	0.93%	0.87%	1.41%	4%	6.5%	1.34%	2.96%	CCCCCCCCCCCCCCCC(=O)OCC(COC(=O)CCCCCCCCCCCCCCC)OC(=O)Cc1c(I)cc(I)c(N)c1I	3.3	34%	50.5	9%	1.9	41.2%	53.4%	97.7%	83.1%	81.5%	Concentration (Rattus norvegicus [40]): 3%; Activity (Rattus norvegicus [34]): 91.2%; Activity (Rattus norvegicus [35]): 91.7%; Activity (Rattus norvegicus [36]): 91.9%; Activity (Rattus norvegicus [38]): 89.4%; Activity (Rattus norvegicus [39]): 89%; Concentration (Rattus norvegicus [41]): 3.2; Concentration (Rattus norvegicus [42]): 0.5
